Many of the other results were omitted from the sample, so hits are more common in it than they were.
S1P4 ag = S1P4 receptor agonists, primary screen, cell-based | Sphingosine 1-phosphate receptor 4 (Homo sapiens), O95977 | S1P4-expressing cell line, agonist reporter assay | activation, % at 4.98 µM | 0.35% of 220,000 active | AID 1509, 2009; in the data active = activation above about 11%;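 also: 0% = DMSO vehicle and 100% = reference agonist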
Mdm2 ligase inh = MDM2-luciferase reporter signal enhancers, primary screen, MDM2 E3 ligase inhibitor project, cell-based, luminescence, 1536-well; cell-based MDM2 ubiquitination luciferase reporter, 2 h; 0 = plate control, 100 = twice control, blank-subtracted; signal enhancement, % at 5 µM; 0.11% of 210,000 active;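 active = signal enhancement of 30% or more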;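 also: luminescence tracks abundance of the self-degrading MDM2-luciferase fusion protein; higher signal means inhibition of MDM2 E3 ligase activity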
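test system = mammalian cells stably expressing self-ubiquitinating, self-degrading MDM2 E3–luciferase fusion | quantity = 2000 cells/well | incubation = cell settling 4 h, compound treatment 2 h, both 37 °C | signal = luminescence with SteadyLite reagent, 15 min at room temperature | evaluation = % enhancement relative to plate controls after blank subtraction | benchmarks = plate controls and plate blanks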
S1P4 antag = S1P4 receptor antagonists, primary screen, cell-based; Sphingosine 1-phosphate receptor 4 (Homo sapiens), O95977; S1P4-expressing cells, antagonist mode, reporter read-out; inhibition, % at 4.98 µM; 0.26% of 220,000 active; in the data active = inhibition above about 29%;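 also: 0% = wells stimulated with agonist and 100% = vehicle wells without agonist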
Lmaj promast = Leishmania major promastigote growth inhibition, primary screen | inhibition, % at 10 µM | 9% of 200,000 active | Leishmania major promastigotes, resazurin fluorescence viability | AID 1063, 2008; in the data active = inhibition above about 50%;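 also: promastigotes grown with compound for 44 hours at 28 °C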
S1P3 antagonist = S1P3 receptor antagonists, primary screen, cell-based; Sphingosine 1-phosphate receptor 3 (Homo sapiens), Q99500; inhibition, % at 4.98 µM; 0.27% of 170,000 active; CHO S1P3 NFAT-BLA reporter, FRET fluorescence, antagonist mode; AID 485, 2006;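 active = inhibition above the plate cutoff, the mean inhibition of test wells on that plate plus 3 SD, cut at about 28% in these data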;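 also: cells challenged with S1P at its EC80 of 0.8 µM; blue over green emission ratio from cleaved BLA substrate after 4 h stimulation; 0% = S1P-stimulated wells and 100% = unstimulated DMSO-only wells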
Target sequence (Q99500 whole entry, looked up): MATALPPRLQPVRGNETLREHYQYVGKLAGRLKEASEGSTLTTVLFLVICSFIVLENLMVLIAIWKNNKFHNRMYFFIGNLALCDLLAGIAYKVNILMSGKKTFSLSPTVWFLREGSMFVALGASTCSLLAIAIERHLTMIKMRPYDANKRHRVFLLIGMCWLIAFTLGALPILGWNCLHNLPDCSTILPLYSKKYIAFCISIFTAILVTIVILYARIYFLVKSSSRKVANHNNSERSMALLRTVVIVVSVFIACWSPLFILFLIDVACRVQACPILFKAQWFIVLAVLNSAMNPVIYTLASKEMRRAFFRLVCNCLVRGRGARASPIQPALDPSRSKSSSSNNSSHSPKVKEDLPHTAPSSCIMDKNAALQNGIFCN
* marks the source's active call; other numbers are inactive results; · = no result given.

SMILES | S1P4 ag | Mdm2 ligase inh | S1P4 antag | Lmaj promast | S1P3 antagonist
COc1ccccc1Nc1ncnc2ccc(C)cc12 | 0 | -7 | -11 | 71* | ·
COc1ccc(C(=O)N/N=C/C(Br)=C/c2ccccc2)cc1 | -2 | -12 | 9 | -3 | -13
Cc1ccc2c(c1)C(=O)c1ccccc1CS2=O (stereo unspecified) | 2 | 2 | -11 | -6 | 0
O=S(=O)(Nc1cccc2c1ccc1cccn12)c1cccs1 | -1 | -4 | -21 | -3 | ·
CCOc1ccc(N2C(=O)/C(=C\c3ccccc3OC)S(=O)(=O)C2c2cccc([N+](=O)[O-])c2)cc1 (stereo unspecified) | 1 | -1 | -8 | 50* | -7
Cc1cc(Br)ccc1OCCCCN1CCC(C)CC1 | -1 | 3 | 9 | 100* | 5
CCCC(=O)Nc1ccc(Cl)c(NC(=S)NC(=O)C(C)C)c1 | -1 | -7 | -22 | 100* | 15
COc1ccc(N2C(=O)CC2(C#N)c2ccc(OCc3ccccc3)cc2)cc1 (stereo unspecified) | 2 | -3 | -3 | 68* | 4
Cc1ccc(C)n1-c1ccc(NC(=O)c2ccccc2)cc1 | 0 | -8 | -17 | 58* | -3
COc1ccc(CCN(C(=O)c2ccccc2)C2=CC3CCC(C2)N3C)cc1OC (stereo unspecified) | -1 | -9 | -11 | -3 | 85*
N=c1c2c(n(Cc3ccc(F)cc3)c3c1CCC3)CCC2 | -2 | -23 | -6 | 100* | -15
O=C(CCN1C(=O)c2cccc3cccc(c23)C1=O)N1CCOCC1 | 1 | 21 | -15 | 4 | -13
CN1/C(=C\C=N\O)C(C)(C)c2ccccc21 | 2 | -10 | -4 | 7 | -10
Nc1cnn(Cc2ccc(F)cc2)c1 | 1 | -7 | 6 | 15 | -4
O=C(c1ccccc1)N1CCN(C(=S)NCc2ccco2)CC1 | 1 | -6 | 12 | -6 | -8
CCCN1C(=O)/C(=C/c2ccc3c(c2)OCO3)NC1=S | 3 | -10 | 7 | 3 | -2
O=C(C1=C[C@H](C2CC2)C[C@H](OCc2ccc(CO)cc2)O1)N1CCN(Cc2ccc3c(c2)OCO3)CC1 | -1 | · | 3 | 31 | -2
CCC(C)C(=O)Nc1nc(C)c(-c2csc(Nc3cc(OC)ccc3OC)n2)s1 (stereo unspecified) | 0 | -15 | -23 | 57* | ·
COc1ccc(-c2nc3c(c(=O)[nH]c(=O)n3Cc3ccccc3)n2Cc2ccccc2)cc1 | 1 | -13 | -12 | 99* | ·
COc1ccc(Cl)cc1C(Nc1cccnc1)c1ccc2cccnc2c1O (stereo unspecified) | -1 | -10 | -14 | 62* | -6
Cc1cc(C)c2[nH]c(=O)c(CN(Cc3nnnn3C3CCCC3)C3CCCCC3)cc2c1 | 2 | -14 | 9 | 29 | 4
CCN(CC)CCN(Cc1cc2cc(C)ccc2[nH]c1=O)C(=S)Nc1ccccc1 | 0 | -22 | -2 | 8 | 0
C=C(C)c1cccc(C(C)(C)NC(=O)Nc2ccccc2OCC)c1 | 1 | -8 | -7 | 55* | 15
Cc1noc(-c2ccc(C(F)(F)F)cc2)c1NC(=O)Nc1ccc(Cl)cc1 | 1 | -11 | -1 | · | 9
O=C1CCCC(=O)N1c1ccc(NCCOCCO)c([N+](=O)[O-])c1 | -1 | -5 | -8 | 3 | -11
SMILES | S1P4 ag | Mdm2 ligase inh | S1P4 antag | Lmaj promast | S1P3 antagonist
COC(=O)/C(=C\c1ccc([N+](=O)[O-])o1)NC(=O)c1ccccc1 | -2 | 3 | 1 | 95* | ·
CS(=O)(=O)N(CC(=O)N1CCN(c2ccccc2)CC1)c1cc(C(F)(F)F)ccc1Cl | -2 | -13 | 4 | -7 | ·
O=C(CSc1nc(COc2ccccc2)nc2ccccc12)NC1CCCC1 | 0 | -14 | -12 | 2 | 1
CCN(C(=O)COC(=O)c1ccc(Br)o1)C1CCCCC1 | -1 | -15 | 13 | -3 | 9
O=C(NCCC1=CCCCC1)C1CCN(S(=O)(=O)c2cccc3nsnc23)CC1 | -2 | · | -27 | -3 | -28
CCc1ccc(NC(=O)c2cc(-c3ccco3)on2)cc1 | 1 | -29 | -3 | 0 | 59*
CCCCN(CC)Cc1ccc(CNC(=O)Nc2ccc(Cl)cc2)o1 | 0 | · | -1 | 98* | 8
Cc1ccc(-n2c(Cl)c(Cl)nc(Cl)c2=O)cc1 | 2 | -23 | 76* | 17 | 2
CC(C)(C)c1ccc(S(=O)(=O)O/N=C2/CCCCC2c2ccc([N+](=O)[O-])cc2[N+](=O)[O-])cc1 (stereo unspecified) | 1 | -2 | -15 | 53* | ·
OCCCNCc1ccc(-c2ccccc2)cc1 | -2 | 20 | -20 | 92* | -7
Cc1c(/C=N/NC(=O)COc2ccccc2[N+](=O)[O-])c2ccccc2n1C | 2 | -9 | -18 | 56* | 1
O=C1c2ccc3c4c(ccc(c24)C(=O)N1CCCCO)C(=O)N(CCCCO)C3=O | 1 | 7 | -18 | 100* | -33
CCOc1ccccc1NC(=S)N(CCC(C)C)C1CCN(C(C)=O)CC1 | 0 | -37 | 2 | -3 | 3
O=C(Nc1ccc(Cl)c(S(=O)(=O)N2CCOCC2)c1)c1ccccc1-c1ccc(C(F)(F)F)cc1 | -2 | -10 | 2 | 99* | 12
COc1ccc(S(=O)(=O)N2CCN(C3CCN(Cc4ccccc4)CC3)CC2)cc1 | -1 | -26 | -5 | 94* | -20
Cc1ccc(N(NC(=O)C(O)(c2ccccc2)c2ccccc2)C(=O)CCl)cc1 | 0 | 4 | -3 | 88* | -1
COc1ccc(CNC(=O)C/C(C)=N/NC(=O)COc2cccc(C)c2)cc1 | 1 | 5 | -15 | -6 | -3
CC1(C)Cc2c(sc3c2c(=N)n(Cc2ccco2)c(=O)n3Cc2ccccc2)CO1 | -1 | 7 | 1 | 82* | 42
CSCc1ccc(C(=O)NCc2ccc(F)cc2)cc1 | 2 | -3 | -4 | 56* | 0
Cc1onc(-c2ccccc2Cl)c1C(=O)OCC(=O)c1c(N)n(C)c(=O)n(C)c1=O | -1 | -4 | 4 | 41 | -11
CCn1cc(CNCc2cn(-c3ccccc3C)nc2-c2ccc(OC)c(F)c2)cn1 | 1 | -1 | 0 | 1 | 9
OC(CNCC1CCCO1)Cn1c2ccc(Cl)cc2c2cc(Cl)ccc21 (stereo unspecified) | -2 | -26 | 8 | 100* | ·
